Screening data: PubChem BioAssay, several laboratories
Shown are actives, neighbours in structure and some others; about 0.68% of the full set was active somewhere.
Furin inh: human furin inhibition | purified furin, fluorogenic substrate cleavage | 220,000 tested, 0.061% active | P09958 | inhibition, % at 20 µM or 30 µM; in the data active = inhibition above about 25%
Target sequence (P09958 108-714 limits assumed): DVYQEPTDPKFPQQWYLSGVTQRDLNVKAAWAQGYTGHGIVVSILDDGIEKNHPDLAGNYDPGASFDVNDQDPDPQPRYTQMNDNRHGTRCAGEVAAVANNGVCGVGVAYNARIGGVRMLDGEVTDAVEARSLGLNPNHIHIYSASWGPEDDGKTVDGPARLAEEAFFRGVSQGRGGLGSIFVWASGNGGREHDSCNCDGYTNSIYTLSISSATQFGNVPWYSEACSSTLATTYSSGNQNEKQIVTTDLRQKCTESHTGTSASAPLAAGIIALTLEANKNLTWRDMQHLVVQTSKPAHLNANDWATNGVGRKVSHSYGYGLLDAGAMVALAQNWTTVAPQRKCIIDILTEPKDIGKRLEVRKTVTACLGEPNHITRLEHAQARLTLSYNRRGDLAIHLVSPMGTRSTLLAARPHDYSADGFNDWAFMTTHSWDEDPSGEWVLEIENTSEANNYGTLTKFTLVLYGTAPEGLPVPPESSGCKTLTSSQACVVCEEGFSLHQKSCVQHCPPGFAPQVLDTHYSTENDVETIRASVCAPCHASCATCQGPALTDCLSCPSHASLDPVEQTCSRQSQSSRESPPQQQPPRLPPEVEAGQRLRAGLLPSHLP
TNAP inh no acc: inhibitors of human TNAP without phosphate acceptor | 200,000 tested, 0.26% active | purified TNAP, CDP-star luminescence, 30 min | P05186 | inhibition, % at 20 µM;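 active = tissue-nonspecific alkaline phosphatase inhibition above about 50% at 20 µM in the single-dose screen, limit read from the data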;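 note: 0% = DMSO negative control and 100% = EDTA positive control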
Pf gamet viab: inhibitors of late stage P. falciparum gametocyte viability; P. falciparum stage V gametocytes, ATP luminescence, 24 h; inhibition, % at 10.9 µM; 150,000 tested, 0.065% active; AID 743093;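 active = inhibition above the mean plus 3 SD of compounds within the control limits, set per campaign, cut at about 38% in these data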;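 note: 0% = DMSO wells and 100% = medium only without gametocytes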
TNAP inh hi DEA: inhibitors of human TNAP at high phosphate acceptor concentration; P05186; purified TNAP, CDP-star luminescence, 1 M DEA; inhibition, % at 20 µM; 200,000 tested, 0.03% active; AID 1135;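 active = over 50% inhibition of tissue-nonspecific alkaline phosphatase at 20 µM in the single-dose screen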;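 note: plate controls were DMSO wells for no effect and EDTA-quenched wells as full inhibition for full effect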
HMGR II inh: blocks class II HMG-CoA reductase of Enterococcus faecalis. purified E. faecalis HMGR, NADPH absorbance 340 nm kinetic. inhibition, % at 10 µM. 190,000 tested, 0.41% active;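 active = inhibition above a set limit, the median over all tested compounds plus 3 SD, cut at about 9.5% in these data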;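 note: enzyme runs in reverse so mevalonate oxidation gives rising NADPH absorbance; 0% = complete reaction with DMSO and 100% = background rate lacking mevalonate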
TNAP act hi DEA: activators of human TNAP at high phosphate acceptor concentration. P05186. purified TNAP, CDP-star luminescence, 1 M DEA, 30 min; hits give high values; 0 = EDTA background, 1 = DMSO-only activity. activation factor at 20 µM. 200,000 tested, under 10 active. AID 1136;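 active = activation factor at least 2 at 20 µM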
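system = human TNAP | amount = enzyme diluted 1/800 final | reagent = 100 µM CDP-star substrate | signal = luminescent substrate turnover signal | dosing = one dose, 20 µM | benchmarks = EDTA negative control, DMSO positive control | measure = activation factor | timing = 30 min reaction, room temperature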
The depositor's hits bear a star; i = inactive; nt = no result shown.

SMILES	Furin inh	TNAP inh no acc	Pf gamet viab	TNAP inh hi DEA	HMGR II inh	TNAP act hi DEA
O=C1C2C3C=CC(C3)C2C(=O)N1c1ccc2ccccc2n1 (centres undefined)	-12	-10	nt	-5	-3	1
O=C(NC1CCCCC1)C(c1ccc(O)c(O)c1)N(C(=O)Cn1nnc2ccccc21)c1cccc(O)c1 (centres undefined)	-10	51*	-13	0	-2	1
CSc1n[nH]c(NCc2cccs2)n1	-21	56*	nt	-5	0	1
O=C(c1ccco1)N1CCN(CC(O)COc2ccc3oc4ccccc4c3c2)CC1 (centres undefined)	-25	-14	nt	-5	1	1.1
CCN1/C(=C/C=C/c2oc3ccc4ccccc4c3[n+]2CC)Oc2ccc3ccccc3c21	-5	i	nt	-96	-5	2*
COCC(=O)N1CCCC(C(=O)c2ccc3c4c(cccc24)CC3)C1 (centres undefined)	-27	-8	-20	-4	-2	1
O=C(Nc1ccc(N2CCN(C(=O)c3cccs3)CC2)c(Cl)c1)c1cccnc1	-17	-4	15	-4	11*	1
COCC(=O)n1nc(-c2ccccc2)nc1NCc1cccs1	-19	54*	-16	15	-6	0.9
Cn1ncc(Cl)c1C(=O)Nc1cccc(Cl)c1	30*	-9	nt	-1	-6	1
CCOC(=O)c1c(/N=C/C2=C(O)CCCC2=O)sc2c1CCCC2	15	nt	16	nt	nt	nt
O=C(Oc1ccccc1O)c1cccc2ccccc12	-23	17	-18	-1	18*	1
O=C(Nc1ccc(Cl)c(Cl)c1)N(CCCN1CCOCC1)Cc1cccs1	-23	-20	nt	-7	0	1.1
CCNC(=O)NC(=O)C(C)Oc1ccc(Br)cc1Br (centres undefined)	-13	-5	18	0	-5	1
N#Cc1cnc(NOCc2ccc(Cl)cc2)nc1	-28	-16	-30	-5	9.6*	1.1
CC(=O)Nc1ccc(Cc2nc3ccccc3[nH]2)cc1	-32	-11	nt	-8	16*	1.1
N/C(=N\OC(=O)CN1C(=O)c2ccccc2C1=O)c1ccc(Br)cc1	-27	-2	nt	0	13*	1
CC(=O)Nc1cccc(OCc2ccc(F)cc2)c1	-19	-10	4	-4	6	1
COc1ccc(/C(O)=C2/C(=O)C(=O)N(CCCC(=O)O)C2c2ccc(OC)c(OC)c2)cc1 (centres undefined)	-17	-4	nt	-11	-10	1.1
Cc1cc(NN)nc(NS(=O)(=O)c2ccccc2)n1	-21	50*	4	-6	2	1.1
CC(C(=O)Nc1ccc(S(=O)(=O)N2CCOCC2)cc1)N1CCN(c2ccccn2)CC1 (centres undefined)	-9	-17	10	-8	13*	1.1
Cc1ccc(NS(=O)(=O)c2c(C)ccc3nsnc23)c([N+](=O)[O-])c1	nt	nt	-16	nt	nt	nt
O=C(CN1C(=O)C2C3C=CC(C3)C2C1=O)NCc1ccc2c(c1)OCO2 (centres undefined)	27*	-12	nt	-7	-7	1.1
CCC(C)(C)NC(=O)C(c1ccc(O)cc1)N(CCOC)C(=O)CCC(=O)Nc1nccs1 (centres undefined)	-19	nt	-10	nt	nt	nt
CC1=C(C(=O)OCc2ccccc2)C(/C=C/c2ccccc2)NC(=S)N1 (centres undefined)	-18	-3	17	-2	10*	1
Cc1ccc(Cn2nc(C)c(NC(=O)c3nn(C)cc3Cl)c2C)cc1	25*	10	nt	5	-4	1
SMILES	Furin inh	TNAP inh no acc	Pf gamet viab	TNAP inh hi DEA	HMGR II inh	TNAP act hi DEA
CCCOP(=O)(OCCC)c1nc(-c2ccccc2)oc1NCc1ccccc1	-6	2	-7	2	17*	1
CC(/C=C/c1ccccc1)=N/NC(=O)c1cnccn1	27*	-2	nt	-1	-3	1
Cc1cccc(S(=O)(=O)Nc2ccc(-c3cn4ccccc4n3)cc2)c1	-4	-13	-22	-3	14*	1
O=C1C2C3C=CC(C3)C2C(=O)N1c1n[nH]c(-c2ccccc2)n1 (centres undefined)	-1	96*	-17	-2	-5	1
N=C(N)SCc1ccccn1	-19	51*	0	-2	-6	1
Cn1nnc2cc(C(=O)NC3CC3)ccc21	-13	-10	nt	-8	-9	1.1
O=C(CSc1ccccc1)Nc1cc(S(=O)(=O)N2CCOCC2)ccc1N1CCOCC1	-8	10	-17	-5	0	1.1
CS(=O)(=O)c1ccc(SCC(=O)NC2CCS(=O)(=O)C2)c([N+](=O)[O-])c1 (centres undefined)	-11	8	-3	-4	0	1
CC1CC2(CC(C)(C(=O)CSc3n[nH]c(-c4ccccc4Cl)n3)OC2=O)C(=O)O1 (centres undefined)	-17	53*	nt	-3	-3	1
CCOc1ccc(Cn2c(=O)oc3ccc(C)cc32)cc1OC	-17	-10	nt	-7	-2	1.1
CCOc1ccc(-c2n[nH]c(C(=O)NN)c2C)cc1	-5	82*	-14	-7	-5	1.1
O=S(=O)(Nc1ccc(N=Nc2ccccc2)cc1)c1ccccc1	-12	10	-18	15	2	0.9
C[C@@H]1O[C@@H](Oc2c(-c3ccc(O)c(O)c3)oc3cc(O)cc(O)c3c2=O)[C@H](O)[C@H](O)[C@H]1O	nt	nt	-10	nt	nt	nt
CC(=O)Nc1n[nH]c(-c2ccc(C)cc2)c1C	-20	85*	-3	-6	-6	1.1
CCCc1n[nH]c2c1C(=O)CC(C)(C)C2	-16	64*	-12	-4	-4	1
COC(=O)c1ccc(NC(=O)CN(C)Cc2cccc(F)c2)cc1	-26	-10	5	-2	11*	1
O=C(Nc1ncc(Cc2ccccc2)s1)C1=NCCN1	-16	-116	38*	-2	1	1
O=C(NN1C(=O)c2ccc3c4c(ccc(c24)C1=O)CC3)c1ccc(Br)cc1	-28	-6	nt	0	-2	1
COC(=O)c1cc(-c2ccccc2)n[nH]1	0	92*	nt	2	1	1
C/C(CS(=O)(=O)c1ccccc1)=N\O	-23	-5	nt	-4	-6	1
CCCOP(=O)(c1ccc(N(C)C)cc1)C(Nc1ccccc1)c1ccc(N(C)C)cc1 (centres undefined)	28*	-22	11	-3	-6	1
COc1ccc(C(=O)Nc2ccc(NC(=O)c3cnccn3)cn2)cc1	-11	-9	nt	0	-18	1
COc1ccc(N2C(=O)CS/C2=C\[N+](=O)[O-])cc1	3	-4	6	5	15*	0.9
COc1ccc(C/C(C)=N/NS(=O)(=O)c2ccc(Br)cc2)cc1	-25	-6	12	1	15*	1
CCN(CC)S(=O)(=O)c1cccc(NC(=O)COC(=O)CCC(=O)c2ccc(F)cc2)c1	-21	-20	nt	0	0	1
